Reference: ChEMBL document CHEMBL4396885, “Thioether-based 2-aminobenzamide derivatives: Novel HDAC inhibitors with potent in vitro and in vivo antitumor activity” (Eur J Med Chem, 2019)
pIC50: −log10 of the molar value.

What was measured:
[1] = target: T1, Histone deacetylase 8 (Homo sapiens, UniProt Q9BY41); experiment: Inhibition of recombinant human HDAC8 assessed as decrease in deacetylation of FLUOR DE LYS substrate preincubated for 10 mins followed by substrate addition and measured after 30 mins by fluorescence based assay
T1 sequence (Q9BY41 whole entry): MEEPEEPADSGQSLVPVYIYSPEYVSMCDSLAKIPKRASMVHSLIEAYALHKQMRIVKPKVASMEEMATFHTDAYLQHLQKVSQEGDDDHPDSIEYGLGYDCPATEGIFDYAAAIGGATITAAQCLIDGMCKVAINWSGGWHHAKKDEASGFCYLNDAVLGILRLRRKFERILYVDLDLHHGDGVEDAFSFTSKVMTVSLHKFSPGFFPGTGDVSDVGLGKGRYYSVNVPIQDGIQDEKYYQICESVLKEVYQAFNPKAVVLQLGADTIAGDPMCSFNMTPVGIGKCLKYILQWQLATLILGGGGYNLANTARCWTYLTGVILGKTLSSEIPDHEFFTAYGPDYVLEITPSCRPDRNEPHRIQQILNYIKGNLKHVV

[2] = test system: A549; experiment: Induction of apoptosis in human A549 cells assessed as viable cells at 1 uM after 48 hrs by Annexin V-FITC/propidium iodide staining based flow cytometry (reference value: 98%); type: functional; conditions: A549, 48 h, read-out: Activity
Outline: (§1)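 A549 seeded 4×10⁶ cells/well, dosed after 12 h with compound at various concentrations, harvested after 48 h. Resuspended in annexin-binding buffer, stained with Annexin V-FITC and propidium iodide for 15 min in the dark, analysed by flow cytometry; means of three separate experiments.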

[3] = test system: A549; experiment: Antiproliferative activity against human A549 cells assessed as growth inhibition at 2 uM after 72 hrs by CCK-8 assay relative to control; type: functional; conditions: A549, 72 h, read-out: GI
[4] = test system: A549; experiment: Antiproliferative activity against human A549 cells assessed as growth inhibition at 8 uM after 72 hrs by CCK-8 assay relative to control; type: functional; conditions: A549, 72 h, read-out: GI
[5] = test system: A-375; experiment: Antiproliferative activity against human A375 cells assessed as growth inhibition at 2 uM after 72 hrs by CCK-8 assay relative to control; type: functional; conditions: A-375, 72 h, read-out: GI
[6] = test system: SMMC-7721; experiment: Antiproliferative activity against human SMMC7721 cells assessed as growth inhibition at 2 uM after 72 hrs by CCK-8 assay relative to control; type: functional; conditions: SMMC-7721, 72 h, read-out: GI
[7] = test system: HeLa; experiment: Antiproliferative activity against human HeLa cells assessed as growth inhibition at 2 uM after 72 hrs by CCK-8 assay relative to control; type: functional; conditions: read-out: GI
[8] = test system: HeLa; experiment: Antiproliferative activity against human HeLa cells assessed as growth inhibition at 8 uM after 72 hrs by CCK-8 assay relative to control; type: functional; conditions: read-out: GI
[9] = test system: A549; experiment: Antiproliferative activity against human A549 cells assessed as decrease in cell viability after 72 hrs by CCK-8 assay; type: functional, cell-based; conditions: A549, 72 h
Outline: (§2)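 Cells grown to 70–85% confluence (A375, A549, HCT116 in RPMI1640; HeLa, SMMC7721 in DMEM; 10% FBS, 37 °C, 5% CO2), seeded 4000/well, dosed after 12 h across a concentration range, incubated 72 h, then CCK-8 for 1 h; absorbance at 450 nm. IC50 as mean ± SD of three separate experiments.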

[10] = test system: SMMC-7721; experiment: Antiproliferative activity against human SMMC7721 cells assessed as decrease in cell viability after 72 hrs by CCK-8 assay; type: functional, cell-based; conditions: SMMC-7721, 72 h; outline: as §2
[11] = test system: HeLa; experiment: Antiproliferative activity against human HeLa cells assessed as decrease in cell viability after 72 hrs by CCK-8 assay; type: functional, cell-based; outline: as §2
[12] = test system: A549; experiment: Induction of apoptosis in human A549 cells assessed as late apoptotic cells at 0.5 uM after 48 hrs by Annexin V-FITC/propidium iodide staining based flow cytometry (reference value: 0.637%); type: functional; outline: as §1
[13] = test system: A549; experiment: Induction of apoptosis in human A549 cells assessed as necrotic cells at 0.5 uM after 48 hrs by Annexin V-FITC/propidium iodide staining based flow cytometry (reference value: 0.135%); type: functional; outline: as §1
[14] = test system: A549; experiment: Induction of apoptosis in human A549 cells assessed as late apoptotic cells at 2 uM after 48 hrs by Annexin V-FITC/propidium iodide staining based flow cytometry (reference value: 0.637%); type: functional; outline: as §1
[15] = test system: A549; experiment: Induction of apoptosis in human A549 cells assessed as necrotic cells at 2 uM after 48 hrs by Annexin V-FITC/propidium iodide staining based flow cytometry (reference value: 0.135%); type: functional; outline: as §1
[16] = test system: A549; experiment: Cell cycle arrest in human A549 cells assessed as accumulation of cells at S phase at 0.5 uM after 48 hrs by propidium iodide staining-based flow cytometry (reference value: 12.83%); type: functional
[17] = test system: A549; experiment: Cell cycle arrest in human A549 cells assessed as accumulation of cells at G2/M phase at 0.5 uM after 48 hrs by propidium iodide staining-based flow cytometry (reference value: 13.62%); type: functional
[18] = test system: A549; experiment: Cell cycle arrest in human A549 cells assessed as accumulation of cells at S phase at 1 uM after 48 hrs by propidium iodide staining-based flow cytometry (reference value: 12.83%); type: functional
[19] = test system: A549; experiment: Cell cycle arrest in human A549 cells assessed as accumulation of cells at G0/G1 phase at 2 uM after 48 hrs by propidium iodide staining-based flow cytometry (reference value: 73.35%); type: functional
[20] = test system: A549; experiment: Cell cycle arrest in human A549 cells assessed as accumulation of cells at S phase at 2 uM after 48 hrs by propidium iodide staining-based flow cytometry (reference value: 12.83%); type: functional
[21] = Half life in ICR mouse at 4 mg/kg, iv after 0.08 to 24 hrs by LC-MS/MS analysis; type: ADME, organism-based; conditions: in vivo
Outline: (§3)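 Male ICR mice (29.7~37.4 g), single iv dose 4 mg/kg in DMSO:40% SBE-β-CD 20:80 (v/v). Retro-orbital blood at 0.08–24 h into EDTA-K2 tubes; plasma protein-precipitated with acetonitrile containing internal standards, analysed by LC-MS/MS; n=3 per time point; noncompartmental analysis.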

[22] = AUC (0 to t) in ICR mouse at 4 mg/kg, iv after 0.08 to 24 hrs by LC-MS/MS analysis; type: ADME, organism-based; parameters: time upper 24 hr, dose 4 mg/kg, time lower 0.08 hr, route intravenous; conditions: in vivo; outline: as §3
[23] = Clearance in ICR mouse at 4 mg/kg, iv after 0.08 to 24 hrs by LC-MS/MS analysis; type: ADME, organism-based; conditions: in vivo; outline: as §3
[24] = test system: A549; experiment: Antitumor activity against human A549 cells xenografted in Balb/c nude mouse assessed as tumor growth inhibition at 25 mg/kg, ip administered twice per day for 21 days relative to control; type: functional; conditions: 504 h, read-out: TGI
Outline: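 Female BALB/c nude mice, 5–6 weeks, implanted s.c. in right axilla with 3×10⁶ A549 cells; randomized at ~95 mm³ tumor volume, 4 per group. Dosed ip 25 mg/kg twice daily for 21 days; vehicle controls got DMA & 5% Solutol HS-15 (5:95). Tumor size (V=length×width²/2) and body weight measured every 3 days; TGI from volume change relative to control.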

[25] = test system: A549; experiment: Inhibition of colony formation in human A549 cells incubated for 10 to 14 days by crystal violet staining based assay; type: functional, cell-based
Outline: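 A549 seeded 3000 cells/well, treated after 12 h at 0.5, 1 and 2 µM, grown 10–14 days, fixed in 4% paraformaldehyde for 15 min and stained with 0.1% crystal violet.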

SMILES	pIC50 [1]	viability at 1 µM [2]	inhibition of growth at 2 µM [3]	inhibition of growth at 8 µM [4]	inhibition of growth at 2 µM [5]	inhibition of growth at 2 µM [6]	inhibition of growth at 2 µM [7]	inhibition of growth at 8 µM [8]	pIC50 [9]	pIC50 [10]	pIC50 [11]	Activity [12]	Activity [13]	Activity [14]	Activity [15]	Activity [16]	Activity [17]	Activity [18]	Activity [19]	Activity [20]	further results
COc1ccc(SCc2ccc(C(=O)Nc3ccccc3N)cc2)cc1	< 4.49	67.9%	45.7%	70.7%	10.2%	33.1%	35%	79.7%	5.59	5.66	5.62	15%	13.8%	26.6%	20.3%	17.55%	18.07%	20.63%	39.3%	12.64%	half-life [21]: 2.24 h; AUC(0-t) [22]: 737 ng·h/mL; clearance [23]: 90.1 mL/min/kg; inhibition in vivo at 25 mg/kg [24]: 57.9%; inhibition [25]: Dose-dependent effect
CCc1ccc(SCc2ccc(C(=O)Nc3ccccc3N)cc2)cc1	< 4.49	70.4%	53.6%	91.4%	19.6%	25.7%	30.8%	71%	5.52	5.76	5.42	7.08%	1.14%	16.7%	13.2%	12.56%	53.55%	9.74%	24%	9.52%	half-life [21]: 2.59 h; AUC(0-t) [22]: 868 ng·h/mL; clearance [23]: 76.3 mL/min/kg; inhibition in vivo at 25 mg/kg [24]: 62.7%; inhibition [25]: Dose-dependent effect
